Measured values taken from ChEMBL document CHEMBL1157391, “Apratoxin E, a cytotoxic peptolide from a guamanian collection of the marine cyanobacterium Lyngbya bouillonii” (J Nat Prod, 2008).
pIC50: −log10 of the molar value. *1 amine or outer side, *2 acyl side, *3 side chain or, on linkers, in order; H or OH if unused. Where a SMILES comes first, the peptide text is derived from it. Bridges are numbered along the chain shown (N, C = ends). Roman numbers before positions name the chains, in order. [ ]: non-standard residue; d: D form. Actinocin(1to9) = Cc1c2oc3c(C)ccc(C(=O)[*:2])c3nc-2c(C(=O)[*:1])c(N)c1=O; NMeV = CN[C@H](C(=O)O)C(C)C; Sar = CNCC(=O)O

Legend:
Type in all cases: functional, cell-based
U2OS = test: Antiproliferative activity against human U2OS cells after 48 hrs by MTT assay
In short: (§1)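 Cells grown in high-glucose DMEM with 10% FBS at 37 °C under humidified 5% CO2. Seeded in 96-well plates at 10 000 (HT29), 3000 (HeLa) or 5000 (U2OS) cells per well. Treated 24 h later with a concentration series; solvent controls were 1% EtOH or 1% DMSO. Viability read by MTT after 48 h incubation.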

HeLa = test: Antiproliferative activity against human HeLa cells after 48 hrs by MTT assay; in short: as §1
HT-29 = test: Antiproliferative activity against human HT29 cells after 48 hrs by MTT assay; conditions: HT-29, 48 h; in short: as §1

Row | SMILES | pIC50 (U2OS) | pIC50 (HeLa) | pIC50 (HT-29)
1 | Cc1c2oc3c(C)ccc(C(=O)N[C@@H]4C(=O)N[C@H](C(C)C)C(=O)N5CCC[C@H]5C(=O)N(C)CC(=O)N(C)[C@@H](C(C)C)C(=O)O[C@@H]4C)c3nc-2c(C(=O)N[C@@H]2C(=O)N[C@H](C(C)C)C(=O)N3CCC[C@H]3C(=O)N(C)CC(=O)N(C)[C@@H](C(C)C)C(=O)O[C@@H]2C)c(N)c1=O [DACTINOMYCIN] (I: T[dV]P[Sar][NMeV] / II: T[dV]P[Sar][NMeV]; ester I:1-I:C, II:1-II:C; linker I:N-II:N via Actinocin(1to9)) | 8.49 | 9.40 | 8.54
2 | CC(=O)O[C@H]1C(=O)[C@@]2(C)[C@H]([C@H](OC(=O)c3ccccc3)[C@]3(O)C[C@H](OC(=O)[C@H](O)[C@@H](NC(=O)c4ccccc4)c4ccccc4)C(C)=C1C3(C)C)[C@]1(OC(C)=O)CO[C@@H]1C[C@@H]2O [PACLITAXEL] | 7.62 | 8.82 | 8.72
3 | CC[C@H](C)[C@H]1C(=O)N2CCC[C@H]2C(=O)O[C@H](C(C)(C)C)C[C@@H](C)C/C=C/C2=N[C@@H](CCC(=O)N[C@@H](Cc3ccc(OC)cc3)C(=O)N(C)[C@@H](C)C(=O)N1C)CS2 [APRATOXIN E] | 7.23 | 7.14 | 7.68
4 | CC[C@H](C)[C@H]1C(=O)N2CCC[C@H]2C(=O)O[C@H](C(C)(C)C)C[C@@H](C)C/C=C(\C)C2=N[C@@H](/C=C(\C)C(=O)N[C@@H](Cc3ccc(OC)cc3)C(=O)N(C)[C@@H](C)C(=O)N1C)CS2 [E-DEHYDROAPRATOXIN A] | 6.80 | 6.92 | 7.39
5 | CC[C@H](C)[C@H]1C(=O)N2CCC[C@H]2C(=O)O[C@H](C(C)(C)C)C[C@@H](C)C[C@H](O)[C@H](C)C2=N[C@@H](/C=C(\C)C(=O)N[C@@H](Cc3ccc(OC)cc3)C(=O)N(C)[C@@H](C)C(=O)N1C)CS2 [APRATOXIN A] | 8.00 | 8.00 | 8.85
